The species entered for data set [1] is Homo sapiens. Description: In vitro inhibitory activity against superoxide production from human neutrophils stimulated with f-MLP; NE indicates no effect. The class given is functional. In a few lines:
(§1)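 Neutrophils isolated from fresh venous blood of healthy adults by dextran sedimentation and Ficoll-paque gradient. Cells diluted in Hepes–Hanks, pH 7.4, then held at 1 × 10^6 cell/mL and preincubated 20 min at 37 °C with or without compound. Cytochalasin B (1 μg/mL final) added 10 min and ferricytochrome c (106 μM final) added 4 min before f-MLP stimulation. Reaction stopped with 1 mM N-ethylmaleimide, cells spun down, superoxide read as SOD-inhibitable absorbance at 550 nm.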

The species entered for data set [2] is Homo sapiens. Description: In vitro inhibitory activity against superoxide production from human neutrophils stimulated with f-MLP. The format is functional. The gist of the method:
as §1

Data set [3] can be described thus: Solubility was measured by shaking with water and 1 equiv of NaOH. The class given is physicochemical. As to conditions: water with 1 equiv of NaOH; call rule not given here. In a few lines: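 Solubility: compound shaken with water plus 1 equiv NaOH; dissolved amount quantified by HPLC.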
For data set [4], the species on record is Homo sapiens. Briefly: In vitro inhibitory activity against superoxide production from human neutrophils stimulated with f-MLP; act.= activation of superoxide production. The format is functional. In a few lines:
as §1

The species entered for data set [5] is Homo sapiens. Briefly: In vitro inhibitory activity against superoxide production from human neutrophils stimulated with f-MLP; NE= No effect. The format is functional. In a few lines: as §1
For data set [6], the species on record is Homo sapiens. Briefly: In vitro inhibitory activity against superoxide production from human neutrophils stimulated with f-MLP; No effect. The class given is functional. In a few lines: as §1
A short description of data set [7]: Solubility was measured by shaking with water. The class given is physicochemical. The gist of the method:
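Aqueous solubility: compound shaken with water; dissolved amount quantified by HPLC.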

The structures appear in SMILES notation.

With `Cc1ccc(-c2nc(-c3ccc4c(c3)CCC(=O)N4)cs2)cc1C`, the IC50 entry in the data set listed under Homo sapiens [1] is listed as “Not Active”.
Take `CCCOc1cc(-c2nc(-c3ccc4c(c3)CCC(=O)N4)cs2)ccc1OC`: in the data set filed under Homo sapiens [2], half-maximal inhibition (IC50) required 90 nM. In other words, the double-digit nanomolar range.
In the case of `CCCOc1ccc(-c2nc(-c3ccc4c(c3)CCC(=O)N4)cs2)cc1OCCC`, in the data set listed under Homo sapiens [1], the IC50 entry is recorded as “Not Active”.
The same measure, in the same setting: for `O=C1CCc2cc(-c3csc(-c4ccc(C(=O)O)cc4)n3)ccc2N1` the value was “Not Active”.
`c1cncc(-c2csc(-c3cccnc3)n2)c1` returned an IC50 in the data set listed under Homo sapiens [2] of 1000 nM.
Still for that read-out and setting: next, `O=C1CCc2cc(-c3csc(-c4ccccc4)n3)ccc2N1`: above 10000 nM.
Consider `COc1ccc(C(O)c2nc(-c3ccc4c(c3)CCC(=O)N4)cs2)cc1OC` (stereo not given), for which, in the data set filed under Homo sapiens [1], the IC50 entry is recorded as “Not Active”.
Take `COc1ccc(-c2nc(-c3ccc4c(c3)CCC(=O)N4)cs2)cc1`: 9000 nM corresponded to half-maximal inhibition in the data set filed under Homo sapiens [2] (IC50).
For the molecule `COc1ccc(/C=C/c2nc(-c3ccc4c(c3)CCC(=O)N4)cs2)cc1OC`, the half-maximal inhibitory concentration (IC50) in the data set listed under Homo sapiens [2] is 2800 nM.
`CCOc1ccc(-c2nc(-c3ccccc3C(=O)O)cs2)cc1OCC`: in data set [3], the solubility came out at 21 mg/mL. Moreover, the IC50 in the data set listed under Homo sapiens [2] was above 10000 nM.
Taken in the same sequence, the figures for `CCOc1ccc(-c2nc(-c3cccc(C(=O)O)c3)cs2)cc1OCC` were 23 mg/mL and 5 nM.
In the case of `COc1cc(OC)cc(-c2nc(-c3ccc4c(c3)CCC(=O)N4)cs2)c1`, the IC50 result in the data set filed under Homo sapiens [1] is “Not Active”.
On the same count and under the same terms, next, `O=C1CCc2cc(-c3csc(-c4ccc([N+](=O)[O-])cc4)n3)ccc2N1`: “Not Active”.
Consider `COc1cccc(-c2nc(-c3ccc4c(c3)CCC(=O)N4)cs2)c1OC`, for which the IC50 entry in the data set listed under Homo sapiens [4] was “Active”.
`COc1ccc(C(=O)c2nc(-c3ccc4c(c3)CCC(=O)N4)cs2)cc1OC` returned a 50% inhibitory concentration (IC50) in the data set filed under Homo sapiens [2] of 1000 nM.
As for `COc1cc(-c2nc(-c3ccc4c(c3)CCC(=O)N4)cs2)ccc1[S+](C)[O-]` (stereo not given), the concentration for half-maximal inhibition (IC50) in the data set listed under Homo sapiens [2] was determined as 800 nM.
Take `CCCCOc1cc(-c2nc(-c3ccc4c(c3)CCC(=O)N4)cs2)ccc1OC`: the IC50 in the data set listed under Homo sapiens [2] was found to be 300 nM.
As for `CCCCOc1ccc(-c2nc(-c3ccc4c(c3)CCC(=O)N4)cs2)cc1OC`, in the data set listed under Homo sapiens [1], the IC50 entry is given as “Not Active”.
The molecule `CCOc1ccc(-c2nc(-c3ccc4c(c3)CCC(=O)N4)cs2)cc1OC` registered an IC50 in the data set listed under Homo sapiens [2] of 600 nM.
The molecule `COc1cc(-c2nc(-c3ccc4c(c3)CCC(=O)N4)cs2)ccc1SC` yielded an IC50 in the data set listed under Homo sapiens [2] of 400 nM.
On to `CCCCCCCCCCOc1ccc(-c2nc(-c3ccc4c(c3)CCC(=O)N4)cs2)cc1OCCCCCCCCCC`, for which the IC50 result in the data set listed under Homo sapiens [5] was “Not Active”.
As for `CCOc1ccc(-c2nc(-c3ccc(C(=O)O)o3)cs2)cc1OCC`, in data set [3], the solubility was 23 mg/mL. Moreover, half-maximal inhibition in the data set listed under Homo sapiens [2] (IC50) required 20 nM.
Taken in the same sequence, the figures for `CCOc1ccc(-c2nc(-c3ccc(C(=O)O)cc3)cs2)cc1OCC` were 23 mg/mL and 200 nM.
In the case of `O=C1CCc2cc(-c3csc(-c4ccc5c(c4)OCCO5)n3)ccc2N1`, in the data set filed under Homo sapiens [1], the IC50 result was “Not Active”.
In the data set filed under Homo sapiens [2], `c1ccc(-c2csc(-c3cccnc3)n2)cc1` displayed an IC50 of 1000 nM.
Regarding `CCCCOc1ccc(-c2nc(-c3ccc4c(c3)CCC(=O)N4)cs2)cc1OCCCC`, the IC50 result in the data set listed under Homo sapiens [1] is reported as “Not Active”.
`CCOc1ccc(-c2nc(-c3ccc4c(c3)CCC(=O)N4)cs2)cc1OCC`: in the data set filed under Homo sapiens [2], half-maximal inhibition (IC50) was put at 80 nM.
Consider `CC(=O)Oc1ccc(-c2nc(-c3ccc4c(c3)CCC(=O)N4)cs2)cc1OC(C)=O`, for which the IC50 result in the data set filed under Homo sapiens [6] was “Not Active”.
Turning to `CCCOc1ccc(-c2nc(-c3ccc4c(c3)CCC(=O)N4)cs2)cc1OC`, the 50% inhibitory concentration (IC50) result in the data set listed under Homo sapiens [1] is “Not Active”.
`COc1ccc(-c2nc(-c3ccc4c(c3)CCC(=O)N4)cs2)cc1OC`: the IC50 in the data set listed under Homo sapiens [2] stood at 300 nM. That is a sub-micromolar value.
As to `O=C1CCc2cc(-c3csc(-c4ccc(Cl)cc4)n3)ccc2N1`, the IC50 result in the data set listed under Homo sapiens [1] is on record as “Not Active”.
On to `CCOc1ccc(-c2nc(-c3ccc(C(=O)O)s3)cs2)cc1OCC`, for which, in data set [3], the solubility amounted to 23 mg/mL. For the same molecule, the IC50 in the data set listed under Homo sapiens [2] was 80 nM.
The molecule `COc1ccc(-c2nc(-c3ccc4c(c3)CCC(=O)N4)co2)cc1OC` returned an IC50 in the data set listed under Homo sapiens [2] above 10000 nM.
Same read-out and setting: for `Nc1ccc(-c2csc(-c3cccnc3)n2)cc1` the value was 3000 nM.
For `COc1cc(-c2nc(-c3ccc4c(c3)CCC(=O)N4)cs2)ccc1S(C)(=O)=O`, the half-maximal inhibitory concentration (IC50) result in the data set listed under Homo sapiens [1] is on record as “Not Active”.
In the data set filed under Homo sapiens [2], `CCOc1cc(-c2nc(-c3ccc4c(c3)CCC(=O)N4)cs2)ccc1OC` showed a half-inhibitory concentration (IC50) of 90 nM. This counts as double-digit nanomolar.
On to `CCOc1ccc(-c2nc(-c3cc(OC(C)=O)cc(OC(C)=O)c3)cs2)cc1OCC`, for which the thermodynamic solubility in data set [7] was below 0.001 mg/mL. For the same molecule, the IC50 in the data set listed under Homo sapiens [2] worked out at 1 nM.
As to `COc1ccc(-c2nc(-c3ccc4c(c3)CCC(=O)N4)c[nH]2)cc1OC`, the IC50 in the data set listed under Homo sapiens [2] was above 10000 nM.
Still for that read-out and setting: next, `COc1ccc(-c2nc(-c3ccc4c(c3)CCC(=O)N4)cs2)c(OC)c1`: 3000 nM; `COc1ccc(Cc2nc(-c3ccc4c(c3)CCC(=O)N4)cs2)cc1OC`: 10000 nM; `O=C1CCc2cc(-c3csc(-c4ccc(O)c(O)c4)n3)ccc2N1`: 1000 nM.
On the same count and under the same terms, for `O=C1CCc2cc(-c3csc(-c4cccnc4)n3)ccc2N1` the value was 1000 nM.
Take `CCOc1ccc(-c2nc(-c3cccc(C(=O)O)n3)cs2)cc1OCC` [TETOMILAST]: the solubility in data set [3] was 21 mg/mL. In addition, 70 nM corresponded to half-maximal inhibition in the data set filed under Homo sapiens [2] (IC50).

As usually defined, the IC50 is the concentration at which inhibition is half-maximal. Read a high IC50 as a need for much substance. The term solubility denotes the concentration that dissolves in the medium under given conditions. The term thermodynamic solubility denotes solubility found after equilibrating the solid with the medium.

For the origin of these results see ChEMBL document CHEMBL1128742, “Novel thiazole derivatives as inhibitors of superoxide production by human neutrophils: synthesis and structure-activity relationships” (J Med Chem, 1995).
